Reference: article PMC9835613 (Chemosphere, 2022)
Values joined by “and” are separate entries in the source; they are usually repeats but may differ in a detail not shown here. Identical values can stand only once. Marks after values point to notes of the source that are not given here.

How the values were obtained:
zebrafish = experiment: Survival of embryos after TCDD exposure; assay type: in vivo, zebrafish (Danio rerio); settings: TCDD-exposed groups at 72 hpf; control (DMSO) 96.4%, p = 0.49
[1] = ref Burkhard and Kuehl, 1986; cited from earlier work
[2] = TCDD body burden and elimination in embryos, GC-HRMS; assay type: in vivo, zebrafish (Danio rerio); settings: for body burden relative to the 50 ppt dose: 24 hpf; for Concentration of TCDD detected per embryo (body burden): 1 h at 4 hpf, mean; for half-life: zebrafish, whole embryo (pooled embryos), other: waterborne exposure
Summary of the method: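 AB zebrafish embryos, screened at 3 hpf, exposed at 4 hpf (20 per 2 mL egg water) for 1 h to 50 ppt, 1 ppb or 10 ppb test compound (DMSO stock diluted 1:1000) or paired DMSO, then raised in fresh egg water at 28.5 °C. Dechorionated at 24 hpf. Pooled embryos (7 at 1 and 10 ppb) snap-frozen at 24, 48 and 72 hpf.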

zebrafish metabolome = experiment: Non-targeted LC-HRMS metabolomics of TCDD-exposed embryos; assay type: in vivo, zebrafish (Danio rerio); settings: TCDD exposed vs DMSO
Summary of the method: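 Embryos given a 1-h exposure at 4 hpf to 50 ppt or 10 ppb test compound, or matched DMSO, pooled (40 and 7 embryos respectively) at 24, 48 and 72 hpf. LC-HRMS used HILIC (25 °C) and C18 (60 °C) columns with 2 mM ammonium acetate/acetonitrile gradients, in negative and positive ion modes.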

In the case of `Clc1cc2c(cc1Cl)Oc1cc(Cl)c(Cl)cc1O2` [TCDD, 2,3,7,8-tetrachlorodibenzo-p-dioxin], the average survival rate (zebrafish) is given as 96.3%, the Kow [1] is given as 7.02 and the “body burden relative to the 50 ppt dose” value ([2]; 1 ppb exposure vs 50 ppt exposure) is given as “approximately 3 times”. The “Concentration of TCDD detected per embryo (body burden)” value ([2]; 1 ppb waterborne exposure, 48 HPF) was 12.7 pg/embryo, the “Concentration of TCDD detected per embryo (body burden)” value ([2]; 1 ppb waterborne exposure, 72 HPF) was 4.30* pg/embryo and the “body burden relative to the 50 ppt dose” value ([2]; 10 ppb exposure vs 50 ppt exposure) was “approximately 4.45 times”. For the same compound, the “Concentration of TCDD detected per embryo (body burden)” value ([2]; 10 ppb waterborne exposure, 24 HPF) was 26.6 ± 1.2 pg/embryo and 38.0 ± 4.34 pg/embryo and 38.0* pg/embryo, the “Concentration of TCDD detected per embryo (body burden)” value ([2]; 10 ppb waterborne exposure, 48 HPF) was 14.7 pg/embryo and the “Concentration of TCDD detected per embryo (body burden)” value ([2]; 10 ppb waterborne exposure, 72 HPF) was 9.78* pg/embryo. For the same compound, the “Concentration of TCDD detected per embryo (body burden)” value ([2]; 50 ppt waterborne exposure, 48 HPF) was 5.27 pg/embryo, the “Concentration of TCDD detected per embryo (body burden)” value ([2]; 50 ppt waterborne exposure, 72 HPF) was 0.407 pg/embryo and the half-life ([2]; 1 ppb) was 32.7 h. The half-life ([2]; 10 ppb) was 10.7 h, the “upregulation of 3a, 7a-Dihydroxy-5b-cholestane” value (zebrafish metabolome; bile acid biosynthesis pathway) was 1.01 fold and the “decrease of the dihydrotestosterone peak” value (zebrafish metabolome; every 24 h) was 6.02 fold. The downregulation of androsterone (zebrafish metabolome; every 24 h) was 0.363 fold, the upregulation of pregnenolone (zebrafish metabolome; every 24 h) was 0.529 fold and the “downregulation of L-Glutamic acid (glutamate)” value (zebrafish metabolome; over time) was 0.30 fold. The downregulation of dopamine (zebrafish metabolome; over time) was 0.66 fold and the “downregulation of gamma-aminobutyric acid (GABA)” value (zebrafish metabolome; over time) was 0.32 fold.
